Screening data (PubChem BioAssay)
Compounds with a hit are over-represented: about 2.3% of the library has one in this group of screens.
TRPC4 inh: inhibitors of mouse TRPC4 channel, primary screen, Fluo4 calcium, HEK293 TRPC4beta/mu-opioid cells; DAMGO-evoked Fluo4 calcium flux; stronger effect = lower value; B-score at 10 µM; 0.39% of 300,000 active; AID 2247, 2010;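 active = B-score over 3 SD under the library average, no early fluorescence shift, positive overall ratio signal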
Target sequence (Q9QUQ5 whole entry, looked up): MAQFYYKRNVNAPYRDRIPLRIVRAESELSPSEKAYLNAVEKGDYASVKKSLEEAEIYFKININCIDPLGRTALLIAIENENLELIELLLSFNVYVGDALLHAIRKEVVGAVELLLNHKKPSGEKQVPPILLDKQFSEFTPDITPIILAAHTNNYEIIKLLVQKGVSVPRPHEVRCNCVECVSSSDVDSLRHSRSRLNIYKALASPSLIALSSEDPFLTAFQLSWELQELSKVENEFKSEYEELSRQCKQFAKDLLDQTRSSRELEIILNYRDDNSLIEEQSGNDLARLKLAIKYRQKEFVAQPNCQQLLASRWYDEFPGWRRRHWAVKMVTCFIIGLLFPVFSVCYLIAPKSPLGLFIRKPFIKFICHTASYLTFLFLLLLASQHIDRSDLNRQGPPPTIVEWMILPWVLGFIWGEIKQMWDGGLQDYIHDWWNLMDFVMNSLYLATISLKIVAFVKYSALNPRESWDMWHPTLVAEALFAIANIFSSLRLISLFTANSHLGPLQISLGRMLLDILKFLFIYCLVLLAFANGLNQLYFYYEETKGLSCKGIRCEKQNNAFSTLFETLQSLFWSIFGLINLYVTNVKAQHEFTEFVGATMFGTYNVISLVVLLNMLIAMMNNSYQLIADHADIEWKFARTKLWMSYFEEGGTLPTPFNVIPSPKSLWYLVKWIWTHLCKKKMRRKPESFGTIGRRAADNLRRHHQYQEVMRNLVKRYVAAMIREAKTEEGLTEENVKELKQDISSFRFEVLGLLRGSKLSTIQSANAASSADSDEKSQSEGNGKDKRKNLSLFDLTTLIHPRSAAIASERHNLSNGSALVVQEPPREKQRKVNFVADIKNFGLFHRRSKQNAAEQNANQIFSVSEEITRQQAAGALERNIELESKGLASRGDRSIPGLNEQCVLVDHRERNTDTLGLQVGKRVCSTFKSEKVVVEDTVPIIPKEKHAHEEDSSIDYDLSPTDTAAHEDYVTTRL
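Assay system: HEK293 cells with stable TRPC4beta plus mu-opioid receptor expression. Dosing: single dose. Measured by: Fluo4 Ca2+ flux fluorescence. Also added: DAMGO in two steps, submaximal then maximal. Read-out: B score from integrated Fluo4 fluorescence ratio.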
TRPC6 inhibitor: mouse TRPC6 channel inhibitors, primary screen, cell-based, HEK293, membrane potential dye | B-score at 10 µM | Short transient receptor potential channel 6 (Mus musculus), Q61143 | AID 2553, 2010 | 1.1% of 310,000 active | ACh-evoked depolarization; stronger effect = lower value;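 active = B-score under library mean minus 3 SD, initial fluorescence not abnormally high, positive integrated signal ratio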;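 also: B-score derived from integrated fluorescence ratio over the kinetic read; more negative B-score means stronger inhibition of depolarization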
TRPC4 PAM: positive allosteric modulators of TRPC4, primary screen, cell-based, mouse TRPC4beta, HEK293 mu-opioid, Fluo-4 calcium | Short transient receptor potential channel 4 (Mus musculus), Q9QUQ5 | DAMGO EC20, Fluo-4 Ca2+ flux; stronger effect = higher value | B-score at 10 µM | 0.42% of 310,000 active | AID 2227, 2009;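 active = B-score of calcium response area above 5 SD of library B-scores, with initial fluorescence ratio within 5 SD of library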;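 also: B-score of integrated fluorescence ratio over time as area under calcium response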
TRPC6 act: mouse TRPC6 channel activators, primary screen, cell-based, HEK293, membrane potential dye; Short transient receptor potential channel 6 (Mus musculus), Q61143; HEK293-TRPC6 membrane potential dye fluorescence; stronger effect = higher value; B-score at 10 µM; 0.13% of 310,000 active;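 active = B-score of the integrated fluorescence ratio above library mean plus 3 SD, and starting fluorescence ratio within library mean plus 5 SD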;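 also: higher score means more depolarization so channel activation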
TRPC4 agonist: activators of mouse TRPC4 channel, primary screen, Fluo4 calcium, HEK293 TRPC4beta/mu-opioid cells; Short transient receptor potential channel 4 (Mus musculus), Q9QUQ5; Fluo4 calcium fluorescence; stronger effect = higher value; B-score at 10 µM; 0.49% of 310,000 active;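 active = B-score above 5 SD of library B-scores, and initial fluorescence ratio not above library mean plus 5 SD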;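 also: positive B-score marks a calcium rise read as TRPC4 activation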
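System – HEK293 cells stably co-expressing mouse TRPC4beta and mu-opioid receptor · Signal – Fluo4 calcium-sensitive dye fluorescence, kinetic, 1 Hz baseline · Benchmarks – buffer (low) and maximal DAMGO (high) · Read-out – B score of integrated fluorescence ratio per well · Incubation – dye loading 45 min room temperature, 110 s kinetic read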
TRPC4 spec 2: second selectivity test of TRPC6 inhibitors: effect on mouse TRPC4; AID 2776; HEK293 TRPC4/MOR, membrane potential dye fluorescence; channel activated by saturating DAMGO dose; shares compounds with TRPC6 inhibitor; inhibition, % at 10 µM; 42% of 920 active;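 active = compounds whose fluorescence signal differed from control wells by over 3 SD, either direction, in both duplicate plates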
TRPC4 spec: mouse TRPC4 modulation by TRPC6 hits, confirmation, selectivity assay for TRPC6 inhibitor project, cell-based, HEK293 TRPC4/mu-opioid, membrane potential dye; shares compounds with TRPC6 inhibitor; membrane potential fluorescence; activity change, negative = inhibition, % at 10 µM; 61% of 920 active; AID 2777, 2010;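 active = rise or fall in signal beyond 3 SD of buffer-only wells in both replicate plates, either sign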;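 also: integrated kinetic ratio of fluorescence range over baseline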
HEK293 MPD ctr 2-1: nonspecific membrane potential effects, parental HEK293, confirmation, counter-screen for TRPC6 inhibitor project, cell-based, second counter screen; shares compounds with TRPC6 inhibitor; parental HEK293 membrane potential dye fluorescence; maximal acetylcholine challenge after compound addition; signal change vs control, % at 10 µM; 31% of 920 active; AID 2779, 2010;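 active = membrane potential signal moving either way by over 3 SD of the maximum-effect control, in both duplicate plates, meaning non-specific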
HEK293 MPD ctr-1: membrane potential modulation in parental HEK293, confirmation, counter-screen for TRPC6 inhibitor project, cell-based. AID 2780, 2010. membrane potential signal change, % at 10 µM. parental HEK293 membrane potential dye fluorescence. 60% of 920 active. shares compounds with TRPC6 inhibitor;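 active = membrane potential signal shifting up or down by more than 3 SD of buffer-only wells, on both duplicate plates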
HEK293 MPD ctr-2: parental HEK293 membrane potential modulation, confirmation, counter-screen for TRPC6 modulator project, cell-based. membrane potential dye fluorescence. shares compounds with TRPC6 inhibitor. AID 488924, 2010. 51% of 2,400 active. membrane potential signal change, % at 10 µM;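 active = membrane potential signal moves up or down beyond 5 SD from buffer-only wells, on both duplicate plates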
HEK293 MPD ctr 2-2: second counter-screen for TRPC6 modulators: effect in parental HEK293 cells | membrane potential dye fluorescence; after compound, maximal acetylcholine stimulation | shares compounds with TRPC6 inhibitor | 14% of 2,400 active | inhibition, % at 10 µM;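 active = membrane potential signal drops by more than 5 SD from the mean control signal, in both duplicate plates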;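 also: plate controls were acetylcholine ECmax control wells for no effect and buffer only wells for full effect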
TRPC4/MOR mod: TRPC4 modulation by TRPC6 hit compounds, confirmation, selectivity assay for TRPC6 modulator project, cell-based, HEK293 TRPC4/mu-opioid, membrane potential dye, mouse; shares compounds with TRPC6 inhibitor; membrane potential fluorescence; percent change from control (negative = decrease, positive = increase), % at 10 µM; 69% of 2,400 active;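 active = membrane potential signal moved up or down beyond 5 SD of buffer control wells, in both duplicate plates, actives on both sides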;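 also: plate controls were assay buffer wells for no effect and DAMGO maximal-effect wells for full effect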
TRPC4/MOR inh 2: mouse TRPC4 off-target activity of TRPC6 modulators, second screen; shares compounds with TRPC6 inhibitor; HEK293 TRPC4/mu-opioid, membrane potential dye fluorescence; stimulated with maximal-effect DAMGO; inhibition, % at 10 µM; 55% of 2,400 active;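 active = drop in membrane potential signal beyond 5 SD of the control wells in both duplicate plates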;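 also: TRPC4 counter screen for TRPC6 hits run under conditions tuned for TRPC6 not TRPC4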
TRPC6 inh conf: mouse TRPC6 channel inhibitors, confirmation, HEK293 cells, membrane potential dye, duplicate; shares compounds with TRPC6 inhibitor; ACh-evoked depolarization; AID 488960, 2010; inhibition, % at 10 µM; 43% of 3,300 active;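 active = fluorescence ratio falls more than 5 SD below the full-stimulation control mean, in both duplicate runs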;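 also: integrated fluorescence ratio of peak minus minimum over baseline after agonist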
TRPC6 act conf: mouse TRPC6 channel activators, confirmation, HEK293 cells, membrane potential dye, duplicate; shares compounds with TRPC6 inhibitor; HEK293-TRPC6 membrane potential dye fluorescence, FDSS; activation, % at 10 µM; 11% of 2,800 active; AID 488961, 2010;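 active = ratio signal rise beyond 5 SD above unstimulated control wells' mean, seen in both duplicate runs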;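 also: plate controls were buffer EC0 wells for no effect and acetylcholine ECmax response for full effect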
* = called active by the depositor; i = inactive; nt = no result given.

SMILES | TRPC4 inh | TRPC6 inhibitor | TRPC4 PAM | TRPC6 act | TRPC4 agonist | TRPC4 spec 2 | TRPC4 spec | HEK293 MPD ctr 2-1 | HEK293 MPD ctr-1 | TRPC6 inh conf | TRPC6 act conf | others
COc1ccc(CCN(C)C(=O)c2c(C)nn(-c3ccccc3)c2C)cc1OC | i | i | i | i | i | nt | nt | nt | nt | nt | nt
CCc1nn2c(=O)cc(COc3ccc(/C=C4\C(=N)N5N=C(C)SC5=NC4=O)cc3)nc2s1 | i | i | i | 13* | i | nt | nt | nt | nt | i | 88%* | HEK293 MPD ctr-2=228%*;HEK293 MPD ctr 2-2=i;TRPC4/MOR mod=40%*;TRPC4/MOR inh 2=i
O=C(O)/C=C/C(=O)N1CCN(c2cccc(Cl)c2)CC1 | i | i | i | i | i | nt | nt | nt | nt | nt | nt
O=C(Nc1ccncc1)C1CCC(CNS(=O)(=O)c2cccc3nsnc23)CC1 (stereo unspecified) | i | i | i | i | i | nt | nt | nt | nt | nt | nt
Cc1ccc(NC(=S)N2CCCC(O)C2)cc1 (stereo unspecified) | i | i | i | i | i | nt | nt | nt | nt | nt | nt
CS(=O)(=O)N(CC(=O)NC1CC1)C1CCCCC1 | i | i | i | i | i | nt | nt | nt | nt | nt | nt
CC[N+](C)(CC)CCC/C(=N/O)C(O)(c1ccccc1)c1ccccc1 | i | -8.5* | i | i | i | i | i | 3.5%* | i | 71%* | i
NCCNc1ccc(C(=O)N2c3ccccc3Sc3ccccc32)cc1[N+](=O)[O-] | i | -6.2* | i | i | i | nt | nt | nt | nt | 54%* | i | HEK293 MPD ctr-2=i;HEK293 MPD ctr 2-2=i;TRPC4/MOR mod=-10%*;TRPC4/MOR inh 2=60%*
